Assay results from ChEMBL document CHEMBL1154737, “Design, synthesis, and biological evaluation of substituted naphthalene imides and diimides as anticancer agent” (J Med Chem, 2009).
Calls of active or inactive are those of the source. The rule behind the calls is not given here.

Tests used:
CCRF-CEM [1] = assay: Cytotoxicity against human CCRF-CEM cells at 10 uM after 72 hrs by MTT assay; assay type: functional, cell-based
Outline: (§1)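 MTT growth-inhibition assay on SKBR-3 breast cancer and CEM leukemia cells, 72 h exposure over 0.1–10 μM. IC50 is the concentration giving 50% growth inhibition, derived by linear regression and reported as a mean of six experiments. Single-concentration entries are taken at 10 μM, the top of the range.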

SK-BR-3 [2] = assay: Cytotoxicity against human SKBR3 cells at 10 uM after 72 hrs by MTT assay; assay type: functional, cell-based; outline: as §1
SK-BR-3 [3] = assay: Cytotoxicity against human SKBR3 cells after 72 hrs by MTT assay; assay type: functional, cell-based; settings: SK-BR-3, 72 h; outline: as §1
CCRF-CEM [4] = assay: Cytotoxicity against human CCRF-CEM cells after 72 hrs by MTT assay; assay type: functional, cell-based; outline: as §1
SH-SY5Y [5] = assay: Cytotoxicity against human SH-SY5Y after 72 hrs by trypan blue exclusion assay; assay type: functional, cell-based
Outline: (§2)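 SH-SY5Y neuroblastoma cells incubated with compounds at 1 to 5 μM for the indicated times up to 72 h. Viable cells counted by dye exclusion.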

HL-60 [6] = assay: Induction of apoptosis in human HL60 cells assessed as caspase 3 activation at 5 uM after 24 hrs by DEVDase activity assay; assay type: functional, cell-based
Outline: (§3)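 HL60 cells exposed to 5 μM for 4 or 24 h. DEVDase (effector caspase 3/7) activity measured on the DEVD peptide substrate.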

SH-SY5Y [7] = assay: Cytotoxicity against human SH-SY5Y assessed as decrease in ERK2 protein level at 5 uM after 20 hrs by Western blotting; assay type: functional, cell-based
Outline: (§4)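 SH-SY5Y cells treated 20 h with 5 μM, then harvested. Protein content and phosphorylation status in cell extracts read by Western blotting at 50 μg protein per lane.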

[8] = molecular target: DNA topoisomerase 2-alpha (Homo sapiens) (UniProt P11388); assay: Stimulation of human recombinant topoisomerase 2alpha-mediated SV40 DNA cleavage at 10 uM after 45 mins by PAGE
Chain of DNA topoisomerase 2-alpha (Homo sapiens) (P11388 whole entry): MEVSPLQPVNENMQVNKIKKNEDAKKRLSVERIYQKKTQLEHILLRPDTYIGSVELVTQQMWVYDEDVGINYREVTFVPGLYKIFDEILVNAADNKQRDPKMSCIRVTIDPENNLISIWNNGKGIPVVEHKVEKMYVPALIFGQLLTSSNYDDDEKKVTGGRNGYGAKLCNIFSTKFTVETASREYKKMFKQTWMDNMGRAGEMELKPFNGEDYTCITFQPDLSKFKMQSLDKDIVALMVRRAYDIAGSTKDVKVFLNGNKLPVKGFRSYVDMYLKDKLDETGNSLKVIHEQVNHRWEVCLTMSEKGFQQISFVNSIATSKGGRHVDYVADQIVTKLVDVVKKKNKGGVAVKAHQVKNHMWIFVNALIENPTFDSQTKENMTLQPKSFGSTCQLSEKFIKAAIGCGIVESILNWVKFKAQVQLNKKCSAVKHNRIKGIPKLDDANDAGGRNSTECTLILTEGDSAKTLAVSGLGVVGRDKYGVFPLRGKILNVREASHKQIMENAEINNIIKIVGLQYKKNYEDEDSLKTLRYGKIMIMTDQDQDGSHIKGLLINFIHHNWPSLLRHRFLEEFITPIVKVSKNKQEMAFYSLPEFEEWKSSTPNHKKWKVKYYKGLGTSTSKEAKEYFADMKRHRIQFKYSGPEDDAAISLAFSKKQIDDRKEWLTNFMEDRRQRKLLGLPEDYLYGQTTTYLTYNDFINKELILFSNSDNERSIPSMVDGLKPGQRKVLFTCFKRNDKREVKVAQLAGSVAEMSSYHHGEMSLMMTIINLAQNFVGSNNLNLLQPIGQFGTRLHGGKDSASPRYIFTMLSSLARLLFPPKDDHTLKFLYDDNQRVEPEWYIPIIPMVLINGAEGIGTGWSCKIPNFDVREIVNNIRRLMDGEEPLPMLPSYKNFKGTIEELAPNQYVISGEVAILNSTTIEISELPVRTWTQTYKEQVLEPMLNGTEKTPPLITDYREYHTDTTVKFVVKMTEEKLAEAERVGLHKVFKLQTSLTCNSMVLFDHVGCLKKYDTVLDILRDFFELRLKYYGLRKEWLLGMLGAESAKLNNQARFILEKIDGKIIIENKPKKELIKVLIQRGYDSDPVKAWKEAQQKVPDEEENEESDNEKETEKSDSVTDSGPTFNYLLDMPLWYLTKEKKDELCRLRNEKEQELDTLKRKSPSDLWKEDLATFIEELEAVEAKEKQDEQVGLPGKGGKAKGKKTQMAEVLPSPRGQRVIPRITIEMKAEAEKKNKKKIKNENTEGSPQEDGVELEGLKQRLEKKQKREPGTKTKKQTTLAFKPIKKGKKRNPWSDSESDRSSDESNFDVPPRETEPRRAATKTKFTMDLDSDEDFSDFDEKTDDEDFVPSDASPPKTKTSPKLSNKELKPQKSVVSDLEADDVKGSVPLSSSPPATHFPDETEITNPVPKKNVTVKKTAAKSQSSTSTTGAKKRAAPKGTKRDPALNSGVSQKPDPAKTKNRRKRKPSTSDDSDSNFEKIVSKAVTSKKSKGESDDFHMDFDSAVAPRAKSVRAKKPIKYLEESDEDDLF
Outline: (§5)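 Cleavage assay with recombinant human DNA topoisomerase IIα, using SV40 DNA as substrate, to test for stimulation of DNA cleavage (poison activity).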

SH-SY5Y [9] = assay: Cytotoxicity against human SH-SY5Y assessed as decrease in ERK2 phosphorylation at 5 uM after 20 hrs by Western blotting; assay type: functional, cell-based; outline: as §4
SH-SY5Y [10] = assay: Cytotoxicity against human SH-SY5Y assessed as decrease in ERK1 protein level at 5 uM after 20 hrs by Western blotting; assay type: functional, cell-based; outline: as §4
HL-60 [11] = assay: Cytotoxicity against human HL60 cells after 24 hrs by dye exclusion assay; settings: HL-60, 24 h
HL-60 [12] = assay: Induction of apoptosis in human HL60 cells assessed as decrease in procaspase 3 level at 5 uM after 4 hrs by Western blotting; assay type: functional, cell-based
Outline: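 HL60 cells incubated 4 h with 5 μM. Extracted proteins analysed by Western blot for the 32 kDa procaspase 3 precursor and its active proteolytic fragment.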

SH-SY5Y [13] = assay: Cytotoxicity against human SH-SY5Y at 1 to 5 uM after 72 hrs by trypan blue exclusion assay; assay type: functional, cell-based; outline: as §2
Calf thymus DNA = assay: Displacement of ethidium bromide from calf thymus DNA by fluorescence assay; assay type: nucleic-acid assay, Bos taurus; settings: for Kapp: Bos taurus
Outline: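 Fluorometric intercalator displacement. EC50 is the drug concentration that cuts DNA-bound ethidium fluorescence by 50%, given as the mean of three determinations ± SEM. Apparent binding constant is calculated taking the ethidium binding constant as 10^7 M-1.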

SH-SY5Y [14] = assay: Cytotoxicity against human SH-SY5Y at 1 uM after 24 hrs by trypan blue exclusion assay; assay type: functional, cell-based
Outline: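 SH-SY5Y cells given 1 μM. Viability at 24 h scored by dye exclusion.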

SH-SY5Y [15] = assay: Cytotoxicity against human SH-SY5Y assessed as cell viability at 5 uM after 20 hrs by trypan blue exclusion assay; assay type: functional; settings: read-out: Activity
Outline: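 SH-SY5Y cells exposed to 5 μM for 20 h. Viable cell fraction assessed by dye exclusion.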

[16] = molecular target: DNA topoisomerase 2-alpha (Homo sapiens) (UniProt P11388); assay: Stimulation of human recombinant topoisomerase 2alpha-mediated SV40 DNA cleavage at 50 uM after 45 mins by PAGE; outline: as §5
HL-60 [17] = assay: Induction of apoptosis in human HL60 cells assessed as caspase 3 activation at 5 uM after 4 hrs by DEVDase activity assay; assay type: functional, cell-based; outline: as §3
HL-60 [18] = assay: Induction of apoptosis in human HL60 cells assessed as caspase 3 activation after 4 hrs by DEVDase activity assay; assay type: functional, cell-based
Outline: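 HL60 cells treated 4 h at the indicated doses, then collected. Caspase (DEVDase) activity determined.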

SH-SY5Y [19] = assay: Cytotoxicity against human SH-SY5Y assessed as decrease in ERK1 phosphorylation at 5 uM after 20 hrs by Western blotting; assay type: functional, cell-based; outline: as §4
Jurkat = assay: Induction of apoptosis in human Jurkat T cells assessed as caspase 3 activation at 5 uM after 24 hrs by DEVDase activity assay; assay type: functional, cell-based
Outline: (§6)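 SH-SY5Y neuroblastoma, H9c2 heart and Jurkat T cells treated 24 h with 5 μM. Caspase (DEVDase) activation measured, reported as mean ± SEM of triplicates.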

SH-SY5Y [20] = assay: Induction of apoptosis in human SH-SY5Y cells assessed as caspase 3 activation at 5 uM after 24 hrs by DEVDase activity assay; assay type: functional, cell-based; outline: as §6
SH-SY5Y [21] = assay: Cytotoxicity against human SH-SY5Y assessed as p53 protein accumulation at 1 uM after 20 hrs by Western blotting; assay type: functional, cell-based
Outline: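 SH-SY5Y extracts prepared after 20 h incubation at the indicated concentrations. p53 content measured by Western blot, 50 μg protein loaded per point.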

H9c2 = assay: Induction of apoptosis in rat H9c2 cells assessed as caspase 3 activation at 5 uM after 24 hrs by DEVDase activity assay; assay type: cell-based; settings: h9c2, 24 h; outline: as §6
SH-SY5Y [22] = assay: Cytotoxicity against human SH-SY5Y assessed as cell survival at 1 uM after 72 hrs by trypan blue exclusion assay; assay type: functional; settings: read-out: Survival
Outline: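 SH-SY5Y neuroblastoma cells incubated with compound at 1 to 5 μM for the indicated times, including 24 h and 72 h. Viable cells were then counted by dye exclusion and expressed as cell survival.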

SH-SY5Y [23] = assay: Cytotoxicity against human SH-SY5Y assessed as p53 protein accumulation at 5 uM after 20 hrs by Western blotting; assay type: functional, cell-based; outline: as §4

SMILES: COc1ccccc1CNCCCN1C(=O)c2cccc3cccc(c23)C1=O
- Activity (CCRF-CEM [1]): inactive
- Activity (SK-BR-3 [2]): inactive

SMILES: COc1ccccc1CNCCCCCN1C(=O)c2ccc3c4c(ccc(c24)C1=O)C(=O)N(CCCCCNCc1ccccc1OC)C3=O
- IC50 (SK-BR-3 [3]): 1.1 µM
- IC50 (CCRF-CEM [4]): 1.1 µM

SMILES: COc1ccccc1CNCCCN1C(=O)c2ccc3c4c(ccc(c24)C1=O)C(=O)N(CCCNCc1ccccc1OC)C3=O
- IC50 (SH-SY5Y [5]): 1.4 µM
- Activity (HL-60 [6]): Active
- Activity (SH-SY5Y [7]): Active
- Activity [8]: inactive
- Activity (SH-SY5Y [9]): Active
- Activity (SH-SY5Y [10]): Active
- IC50 (SK-BR-3 [3]): 0.2 µM
- IC50 (HL-60 [11]): 1.2 µM
- Activity (HL-60 [12]): Active
- Activity (SH-SY5Y [13]): Active
- EC50 (Calf thymus DNA): 0.122 µM
- Kapp (Calf thymus DNA): 2.07 ×10⁸ /M
- Activity (SH-SY5Y [14]): inactive
- viability at 5 µM (SH-SY5Y [15]): 70%
- Activity [16]: inactive
- Activity (HL-60 [17]): Active
- Activity (HL-60 [18]): Dose-dependent effect
- Activity (SH-SY5Y [19]): Active
- IC50 (CCRF-CEM [4]): 0.4 µM

SMILES: COc1ccccc1CNCCCCCCN1C(=O)c2ccc3c4c(ccc(c24)C1=O)C(=O)N(CCCCCCNCc1ccccc1OC)C3=O
- IC50 (SK-BR-3 [3]): 1.2 µM
- IC50 (CCRF-CEM [4]): 2.2 µM

SMILES: COc1ccccc1CNCCCCCN1C(=O)c2cccc3cccc(c23)C1=O
- Activity (CCRF-CEM [1]): inactive
- Activity (SK-BR-3 [2]): inactive

SMILES: COc1ccccc1CNCCN1C(=O)c2ccc3c4c(ccc(c24)C1=O)C(=O)N(CCNCc1ccccc1OC)C3=O
- IC50 (SH-SY5Y [5]): 1.4 µM
- Activity (Jurkat): Active
- Activity (HL-60 [6]): Active
- Activity (SH-SY5Y [20]): Active
- Activity (SH-SY5Y [7]): Active
- Activity [8]: inactive
- Activity (SH-SY5Y [21]): Active
- Activity (SH-SY5Y [9]): Active
- Activity (H9c2): Active
- Activity (SH-SY5Y [10]): Active
- IC50 (SK-BR-3 [3]): 0.7 µM
- IC50 (HL-60 [11]): 0.9 µM
- Activity (HL-60 [12]): Active
- Activity (SH-SY5Y [13]): Active
- EC50 (Calf thymus DNA): 0.093 µM
- Kapp (Calf thymus DNA): 2.72 ×10⁸ /M
- viability at 5 µM (SH-SY5Y [15]): 70%
- Activity [16]: inactive
- Activity (HL-60 [17]): Active
- Activity (HL-60 [18]): Dose-dependent effect
- Activity (SH-SY5Y [19]): Active
- IC50 (CCRF-CEM [4]): 1.3 µM
- viability at 1 µM (SH-SY5Y [22]): 60%

SMILES: COc1ccccc1CNCCCCCCN1C(=O)c2cccc3cccc(c23)C1=O
- Activity (CCRF-CEM [1]): inactive
- Activity (SK-BR-3 [2]): inactive

SMILES: COc1ccccc1CNCCCCN1C(=O)c2ccc3c4c(ccc(c24)C1=O)C(=O)N(CCCCNCc1ccccc1OC)C3=O
- IC50 (SK-BR-3 [3]): 0.7 µM
- IC50 (CCRF-CEM [4]): 0.8 µM

SMILES: COc1ccccc1CNCCCCCCCCCCN1C(=O)c2ccc3c4c(ccc(c24)C1=O)C(=O)N(CCCCCCCCCCNCc1ccccc1OC)C3=O
- IC50 (SK-BR-3 [3]): 0.2 µM
- IC50 (CCRF-CEM [4]): 0.7 µM

SMILES: COc1ccccc1CNCCCCCCCN1C(=O)c2cccc3cccc(c23)C1=O
- Activity (CCRF-CEM [1]): inactive
- Activity (SK-BR-3 [2]): inactive

SMILES: COc1ccccc1CNCCCCCCCCN1C(=O)c2cccc3cccc(c23)C1=O
- IC50 (SK-BR-3 [3]): 1.4 µM
- IC50 (CCRF-CEM [4]): 1.2 µM

SMILES: COc1ccccc1CNCCCCCCCN1C(=O)c2ccc3c4c(ccc(c24)C1=O)C(=O)N(CCCCCCCNCc1ccccc1OC)C3=O
- IC50 (SK-BR-3 [3]): 1.7 µM
- IC50 (CCRF-CEM [4]): 2.5 µM

SMILES: COc1ccccc1CNCCCCCCCCCN1C(=O)c2cccc3cccc(c23)C1=O
- Activity [8]: inactive
- IC50 (SK-BR-3 [3]): 0.5 µM
- Activity [16]: inactive
- IC50 (CCRF-CEM [4]): 1.3 µM

SMILES: CN(C)CCN1C(=O)c2cccc3cc([N+](=O)[O-])cc(c23)C1=O [MITONAFIDE]
- Activity (SH-SY5Y [23]): Active
- Activity (HL-60 [6]): Active
- Activity (SH-SY5Y [7]): Active
- Activity (SH-SY5Y [9]): inactive
- Activity (SH-SY5Y [10]): Active
- IC50 (HL-60 [11]): 1.6 µM
- EC50 (Calf thymus DNA): 11.5 µM
- Kapp (Calf thymus DNA): 2.2 ×10⁶ /M
- viability at 5 µM (SH-SY5Y [15]): 70%
- Activity (HL-60 [17]): Active
- Activity (SH-SY5Y [19]): inactive

SMILES: COc1ccccc1CNCCN1C(=O)c2cccc3cccc(c23)C1=O
- Activity [8]: inactive
- Activity (CCRF-CEM [1]): inactive
- IC50 (SK-BR-3 [3]): 2 µM
- Activity [16]: inactive

SMILES: COc1ccccc1CNCCCCCCCCCCN1C(=O)c2cccc3cccc(c23)C1=O
- IC50 (SK-BR-3 [3]): 2 µM
- IC50 (CCRF-CEM [4]): 8 µM

SMILES: COc1ccccc1CNCCCCCCCCCN1C(=O)c2ccc3c4c(ccc(c24)C1=O)C(=O)N(CCCCCCCCCNCc1ccccc1OC)C3=O
- IC50 (SK-BR-3 [3]): 0.4 µM
- IC50 (CCRF-CEM [4]): 1.4 µM

SMILES: COc1ccccc1CNCCCCCCCCN1C(=O)c2ccc3c4c(ccc(c24)C1=O)C(=O)N(CCCCCCCCNCc1ccccc1OC)C3=O
- IC50 (SK-BR-3 [3]): 1 µM
- IC50 (CCRF-CEM [4]): 1.6 µM

SMILES: COc1ccccc1CNCCCCN1C(=O)c2cccc3cccc(c23)C1=O
- IC50 (SK-BR-3 [3]): 1.7 µM
- IC50 (CCRF-CEM [4]): 3.2 µM
